Compound activity (PubChem BioAssay)
In the library only some 3% were active in any assay of this set; here they are far more common.
T cruzi repl – blocks replication of Trypanosoma cruzi; T. cruzi beta-gal in NIH3T3, luminescence, 90 h; inhibition, % (concentration not given with the values); hit rate 1.4% among 300,000; AID 1885;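 active means mean inhibition across valid replicates above about 55%, limit read from the data; inconclusive means mean below that limit but half or more replicates reach it; inactive means mean below it, under half of replicates reach it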;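 further: signal also drops with host cell toxicity which is not excluded here; 0% = plate median of DMSO wells and 100% = zero luminescence signal; higher percent means less beta-gal luminescence so fewer parasites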
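compound dosing = single 50 nL compound addition per well in DMSO | material = NIH/3T3 host cells with β-galactosidase reporter T. cruzi | input = 5,000 host fibroblasts per well | timing = ≥90 h infection period, 3 h prior cell attachment | read-out basis = percent inhibition of parasite-derived β-gal signal | detection = GalScreen β-gal luminescence, detergent lysis, 60 min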
CR mimetic SO – caloric restriction mimetics inhibiting age-related superoxide in yeast; hit rate 0.18% among 330,000; S. cerevisiae aged cells, superoxide DHE fluorescence; stronger effect = lower value; AID 2690; superoxide response (% of plate mean), % at 10 µM;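 active means superoxide response under a set limit, about three screen SD below normal, cut at about 65% in these data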;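 further: yeast aged for seven days with compound at 30 °C before DHE staining; 100% = average MFI of all compound-treated wells on the plate with controls excluded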
AI-2 QS modul – modulators of Vibrio harveyi AI-2 quorum sensing system. Vibrio harveyi JMH597 AI-2 luminescence/OD600 ratio, 9 h; stronger effect = lower value; strain lacks LuxN and CqsS sensors; 0 = neutral-control median. activity change, % at 7.5 µM. hit rate 0.4% among 300,000; in the data active means activity change below about -75%, passing the limit was not always enough; inconclusive means no clear call, values can overlap the other calls;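 further: luminescence divided by OD600 gain over 9 h not by final OD600 alone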
CendR NRP1 mod – NRP-1/CendR interaction modulation; FAM-RPARPAR peptide binding to NRP-1, fluorescence polarization; inhibition, % at 25 µM; hit rate 0.85% among 360,000;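 active means inhibition or corrected inhibition above about 18%, plus a signal ratio from 0.5 to 1.5, limit read from the data, passing the limit was not always enough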
Target sequence (O14786 whole entry, looked up): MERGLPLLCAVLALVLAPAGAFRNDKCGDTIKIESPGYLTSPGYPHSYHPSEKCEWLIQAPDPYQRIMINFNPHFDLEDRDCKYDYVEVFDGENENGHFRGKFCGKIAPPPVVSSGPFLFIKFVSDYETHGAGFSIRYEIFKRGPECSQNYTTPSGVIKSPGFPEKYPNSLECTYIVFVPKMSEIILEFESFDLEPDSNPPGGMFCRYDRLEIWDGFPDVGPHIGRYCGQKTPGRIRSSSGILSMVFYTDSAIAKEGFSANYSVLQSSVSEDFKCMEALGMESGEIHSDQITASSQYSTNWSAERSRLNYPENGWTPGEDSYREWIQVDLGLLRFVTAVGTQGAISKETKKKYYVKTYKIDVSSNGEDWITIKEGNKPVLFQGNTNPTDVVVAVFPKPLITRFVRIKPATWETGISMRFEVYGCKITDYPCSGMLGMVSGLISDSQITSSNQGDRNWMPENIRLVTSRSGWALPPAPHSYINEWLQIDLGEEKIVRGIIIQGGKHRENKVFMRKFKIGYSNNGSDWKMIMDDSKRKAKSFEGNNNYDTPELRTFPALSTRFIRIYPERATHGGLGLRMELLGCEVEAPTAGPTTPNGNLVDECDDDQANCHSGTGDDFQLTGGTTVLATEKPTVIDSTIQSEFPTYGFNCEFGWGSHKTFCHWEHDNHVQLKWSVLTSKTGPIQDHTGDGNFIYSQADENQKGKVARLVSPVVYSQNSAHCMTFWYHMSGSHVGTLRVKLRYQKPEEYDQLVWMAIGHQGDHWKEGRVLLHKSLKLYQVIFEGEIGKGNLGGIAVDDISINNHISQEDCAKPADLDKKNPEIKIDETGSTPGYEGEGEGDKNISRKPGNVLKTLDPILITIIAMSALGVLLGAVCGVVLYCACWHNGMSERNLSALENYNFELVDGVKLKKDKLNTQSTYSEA
V-ATPase pHluor – regulators of yeast V-ATPase proton transport; hit rate 0.37% among 350,000; S. cerevisiae, pHLuorin cytosolic pH fluorescence; response, % at 10 µM; in the data active means response mostly above about 7.3%, no sharp cut-off; inactive means mostly below about 5.4%; further: actives read high
HIF act – HIF pathway transcriptional activation; hit rate 0.32% among 300,000; activation, % at 7.5 µM (by protocol); U2OS HRE-luciferase reporter, luminescence; normalized: DMSO 0%, desferrioxamine 100%; AID 1910;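 active means mean activation of at least 10% of the iron chelator positive control signal, with at least half of replicates also reaching 10%; inconclusive means mean and replicate majority disagree about reaching 10%; inactive means mean and most replicates under 10%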
The depositor's hits bear a star; ? = inconclusive; . = no result shown; ! = a repeat was not active.

SMILES	T cruzi repl	CR mimetic SO	AI-2 QS modul	CendR NRP1 mod	V-ATPase pHluor	HIF act
CCN(CC)C(=O)C1CCCN(Cc2ccc(N(C)C)cc2)C1 (centres undefined)	71*	90	29	-4	-5	0
CCc1cccc(N=c2c([N+](=O)[O-])nn(-c3ccc4c(c3)OCCO4)n2O)c1	70*	93	14	9	2	0
CCCCCCSc1nnc(-c2cnn(-c3ccccc3)c2-n2cccc2)n1C	24	91	43	12	0	-1
Cc1nc2scc(C)n2c(=O)c1S(=O)(=O)NCc1ccc(F)cc1	19	81	15	-5	-1	-1
ON=C1c2cc(OCCN3CCCCC3)ccc2-c2ccc(OCCN3CCCCC3)cc21	61*	94	9	1	2	16*
CCCn1nnnc1SCC(=O)N1C(C)CCCC1C (centres undefined)	3	115	23	22*	-4	1
CCCCCCCCN1[C@@H](CC(=O)OCC)c2ccc(C(F)(F)F)cc2S1(=O)=O	61*	101	0	3	-1	-1
CCNc1c2c(nc3ccccc13)CC(C)(C)CC2=O	-13	104	6	-5	1	0
CCOc1ccc(NC(=O)CS(=O)(=O)c2cn(CC)c3ccccc23)cc1	-6	105	26	-16	6	0
O=C(Nc1nc(NC(=O)c2ccco2)n(-c2ccccc2)n1)c1ccccc1	2	97	54	14	-3	12*
CCOC(=O)/C=C/c1ccc2c(c1)S(=O)(=O)N(c1cccc(OC)c1)[C@H]2CC(=O)OCC	27	110	4	28*	-3	2
O=c1[nH]c2ccc(N/C(=N/S(=O)(=O)c3ccccc3)c3ccccc3)cc2[nH]1	-6	99	24	21*	-1	0
OCC[C@@H]1C[C@@H](O)[C@H](O)[C@@]2(CCCc3ccccc3O2)O1	-18	101	8	25*	2	0
Cc1nnsc1-c1c(C(=O)N2CCOCC2)c(C)nn1-c1ccccc1	-4	101	30	-6	-2	-1
CC(O)CNc1nc2sc3c(c2c(=O)n1CCc1ccccc1)CCCCC3 (centres undefined)	57*	110	42	4	-3	0
Cc1onc(-c2c(Cl)cccc2Cl)c1C(=O)N=C(N)N1CCCC1	-5	103	15	-8	3	28*
CN(C)c1ccc(NC(=O)CC(NCc2ccccn2)C(=O)O)cc1 (centres undefined)	-7	86	20	2	2	.
CCc1nc2c(OCc3ccc(C(=O)OC)cc3)cccn2c1N(C)C(=O)CC(C)C	.	.	.	26*	.	.
CN1CCN(NC(=O)c2cn(-c3ccccc3)nc2-c2cccs2)CC1	17	109	8	-4	1	-1
CN(NC(=O)Nc1ccc(Cl)cc1)c1c(Cl)c(Cl)nn1C	-34	111	37	20*	-1	0
CC(C)C(CO)N1CCN(Cc2ccccc2)CCC1=O (centres undefined)	-11	101	3	24*	1	-1
Cc1cc(C)cc(NC(=O)COC(=O)CCCC2=NS(=O)(=O)c3ccccc3N2)c1	0	93	10	2	1	0
CC(=O)c1cccc(NC2c3ccccc3C(=O)N2Cc2ccc3c(c2)OCO3)c1 (centres undefined)	2	97	23	6	-1	0
CC(C)(C)c1ccc(NC(=O)Nc2ccc(F)cc2)cc1	42	92	-85*	-2	2	1
Cc1ccc(C(=O)NC2CCN(C(=O)NCc3ccccc3)CC2)cc1	-4	101	19	-1	-2	0
SMILES	T cruzi repl	CR mimetic SO	AI-2 QS modul	CendR NRP1 mod	V-ATPase pHluor	HIF act
O=C(COCc1cc(-c2ccc3c(c2)OCO3)on1)N1CCN(c2cccc(C(F)(F)F)c2)CC1	-2	112	25	19*	-3	0
COc1ccc(NC(=O)CC(NCCc2ccccc2)C(=O)O)c(OC)c1 (centres undefined)	-18	99	18	0	2	0
CCOC(=O)c1sc2nc(CSc3ccccc3)nc(N3CCC(C(N)=O)CC3)c2c1C	59*	112	20	2	-1	-1
O=C(CCCn1cnc([N+](=O)[O-])n1)Nc1ccc(F)c(Cl)c1	60*	115	28	-5	1	0
O=C(NNC(=S)NC(=O)c1ccco1)c1ccc(F)cc1	-14	194	-104*	2	-3	0
CCN(CC)S(=O)(=O)c1ccc2c(c1)N(CC(=O)NCCc1ccc(S(N)(=O)=O)cc1)C(=O)CO2	-13	85	2	-4	0	0
COc1ccccc1N(CC(O)Cn1c2ccccc2c2ccccc21)S(=O)(=O)c1ccccc1 (centres undefined)	63*	119	19	-10	-2	0
CCc1ccc(NSc2ccccc2[N+](=O)[O-])cc1	-1	87	?	1	-9	2
CCNc1nc(Cl)nc(NNC(=O)C(C)Oc2ccccc2)n1 (centres undefined)	-10	99	4	0	-1	236*
CC(=O)NC1=CC(=C[N+](=O)[O-])C=C1O	.	.	.	-4	3	.
COCCN(Cc1nc(C(c2ccccc2)c2ccccc2)no1)C(C)C	-6	101	10	-1	0	0
CCCC(C)C(=O)Nc1ccc(Cl)cc1Cl (centres undefined)	-5	82	14	13	1	0
CCN1CCN(C(=O)c2ccc(C)c(S(=O)(=O)Nc3cccc(C)c3)c2)CC1	0	97	19	6	0	0
O=C(CCCn1c(=O)c2ccccc2n(Cc2cccc(F)c2)c1=O)NC1CCN(Cc2ccccc2)CC1	31	87	27	.	.	-1
CN(C(=O)c1cccc(NC(=O)Cc2ccccc2)c1)c1ccccc1	-4	106	.	4	4	0
COc1ccc(NC(=O)c2nc(SC)ncc2Cl)cc1	-2	109	4	8	-4	0
O=C1C(=O)c2c(C(=O)c3ccccc3)coc2-c2ccccc21	58*	110	-48	16	1	3
Cc1cccc(NC(=O)C2CC(=O)N(Cc3ccccc3)C2)n1 (centres undefined)	-13	94	-4	-6	-2	0
COc1ccccc1C(=O)N/C(=C\c1ccc(Br)cc1)C(=O)NCC(=O)O	9	110	-10	12	0	0
COc1ccc(NC(=O)c2c(OC)cccc2OC)c(OC)c1	59*	107	10	-2	-1	0
C1CCc2nc3c(nc2C1)CCCC3	3	108	10	12	1	0
CCOc1ccc2[nH]c(=O)c(CN(CC3COCCO3)C(=O)c3ccc(C)cc3)cc2c1 (centres undefined)	-2	105	7	1	7	-1
C=CC(=O)Nc1ccc(Nc2nc(NC3CCC(N(C)C)CC3)nc3c2ncn3C(C)C)cc1 (centres undefined)	.	97	.	27*	2	.
CC(Nc1nc(-c2cccnc2)nc2ccccc12)c1ccccc1 (centres undefined)	.	.	.	-2	1	.
